This passage reports EC30, Activity and MA results from ChEMBL document CHEMBL1128436, “Synthesis and biological evaluation of a new series of sterols as potential hypocholesterolemic agents” (1995).

Activity calls are given as the source filed them. The rule behind the calls is not given here.

Assay [1] has as its target Low-density lipoprotein receptor (Homo sapiens) (UniProt P01130). Put plainly: Capability of derepressing the transcription of human Low density lipoprotein receptor promoter in the presence of 25-hydroxycholesterol in CHO cells by luciferase assay; NA= Not active within the test range 0-20 ug/mL. It is filed as cell-based. In short, it runs like this:
(§1)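 Stably transfected CHO clone S27/B30 (LDL receptor promoter fused to firefly luciferase), grown to confluence (2-3 days, 37 °C, 5% CO2). Then 24 h in serum-free assay medium (DMEM/Ham's F-12 3:1, 0.5% bovine albumin) with 25-hydroxycholesterol 0.5 μg/mL plus compound at 0.30-20 μg/mL from ethanol stock, triplicate wells. Lysate luciferase peak light per μg protein (Coomassie). EC30 = concentration giving 30% rise over control. MA = % specific induction at 20 μg/mL.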

In another assay the test system is CHO. The experiment in a line: Capability of derepressing the transcription of SV40 promoter in CHO cells by luciferase assay; NA= Not active within the test range 0-20 ug/mL. As to conditions: Cricetulus griseus. In kind it is functional, cell-based. A digest of the protocol: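 Counter-screen in CHO clone SV40/LN9, with luciferase driven by the SV40 promoter. Confluent monolayers were given compound at 0.30-20 μg/mL for 24 h in serum-free albumin assay medium, triplicate wells. Lysates were read for luciferase peak luminescence, normalized to lysate protein.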

The target of assay [2] is Low-density lipoprotein receptor (Homo sapiens) (UniProt P01130). Put plainly: Capability of derepressing the transcription of human Low density lipoprotein receptor promoter in the presence of 25-hydroxycholesterol in CHO cells by luciferase assay. It is filed as cell-based. A digest of the protocol:
as §1

Assay [3] shares this target. Put plainly: Capability of derepressing the transcription of Low density lipoprotein receptor promoter in the presence of 25-hydroxycholesterol in CHO cells measured as maximum activity at 20 ug/mL. It is filed as cell-based. In short, it runs like this:
as §1

Sequence of Low-density lipoprotein receptor (Homo sapiens) (P01130 whole entry, the tested form may be a part): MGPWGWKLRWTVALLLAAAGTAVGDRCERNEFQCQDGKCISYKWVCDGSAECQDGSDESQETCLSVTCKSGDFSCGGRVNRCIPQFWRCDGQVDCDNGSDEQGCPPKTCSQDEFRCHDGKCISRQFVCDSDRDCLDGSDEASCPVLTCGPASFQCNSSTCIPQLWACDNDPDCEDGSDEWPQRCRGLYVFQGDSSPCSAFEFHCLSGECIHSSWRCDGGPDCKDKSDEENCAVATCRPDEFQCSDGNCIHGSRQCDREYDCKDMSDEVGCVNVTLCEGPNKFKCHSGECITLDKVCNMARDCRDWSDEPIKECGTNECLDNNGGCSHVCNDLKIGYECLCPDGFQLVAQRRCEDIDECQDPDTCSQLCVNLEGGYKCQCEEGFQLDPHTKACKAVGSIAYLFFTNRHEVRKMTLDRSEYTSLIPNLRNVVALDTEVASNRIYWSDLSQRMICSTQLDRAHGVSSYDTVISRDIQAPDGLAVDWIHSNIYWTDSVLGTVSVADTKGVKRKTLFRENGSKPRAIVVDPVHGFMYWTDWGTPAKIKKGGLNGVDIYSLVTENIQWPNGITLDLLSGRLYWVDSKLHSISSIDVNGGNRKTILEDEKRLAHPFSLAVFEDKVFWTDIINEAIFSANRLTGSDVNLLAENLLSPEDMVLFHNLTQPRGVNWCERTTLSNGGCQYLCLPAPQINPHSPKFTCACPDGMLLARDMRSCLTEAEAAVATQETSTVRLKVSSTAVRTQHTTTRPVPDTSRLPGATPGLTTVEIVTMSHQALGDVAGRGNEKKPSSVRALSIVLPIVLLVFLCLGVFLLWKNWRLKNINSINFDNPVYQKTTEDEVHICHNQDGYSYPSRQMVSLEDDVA

The EC30 is the concentration needed for an effect of 30%. As for `C#CC[C@H]1C2CC[C@H]3[C@@H]4CC[C@H]([C@H](C)CCCC(C)C)[C@@]4(C)CC[C@@H]3[C@@]2(C)CC[C@H]1O` (stereo not given in full), in assay [1], the EC30 result was “inactive”.
The same measure, in the same setting: then `C=CC[C@@H]1C[C@@]2(C)C(CC[C@H]3[C@@H]4CC[C@H]([C@H](C)CCCC(C)C)[C@@]4(C)CC[C@@H]32)C[C@H]1O` (stereo not given in full), with “inactive”.
Same read-out and setting: then `CC(C)CCC[C@@H](C)[C@H]1CC[C@H]2[C@@H]3CCC4[C@H](Cc5ccc(Cl)c(Cl)c5)[C@H](O)CC[C@]4(C)[C@H]3CC[C@]12C` (stereo not given in full), with “inactive”.
On to `C=C(Br)C[C@H]1C2CC[C@H]3[C@@H]4CC[C@H]([C@H](C)CCCC(C)C)[C@@]4(C)CC[C@@H]3[C@@]2(C)CC[C@H]1O` (stereo not given in full), for which the outcome with CHO was inactive. Further, the EC30 in assay [2] is 3.2 µM. Further, the MA in assay [3] worked out at 131%.
`C=CC[C@@H]1[C@H]2CC[C@@H]3[C@H](CC[C@]4(C)[C@@H]([C@H](C)CCCC(C)C)CC[C@@H]34)[C@@]2(C)CC[C@@H]1O`: in assay [1], the EC30 entry was “inactive”.
On the same count and under the same terms, then `CC(C)=CC[C@H]1C2CC[C@H]3[C@@H]4CC[C@H]([C@H](C)CCCC(C)C)[C@@]4(C)CC[C@@H]3[C@@]2(C)CC[C@H]1O` (stereo not given in full), with “inactive”.
The same measure, in the same setting: then `CC(C)CCC[C@@H](C)[C@H]1CC[C@H]2[C@@H]3CCC4[C@H](Cc5cccc(F)c5)[C@H](O)CC[C@]4(C)[C@H]3CC[C@]12C` (stereo not given in full), with “inactive”.
Same read-out and setting: then `CC(C)CCC[C@@H](C)[C@H]1CC[C@H]2[C@@H]3CCC4[C@H](Cc5ccc(C=O)cc5)[C@H](O)CC[C@]4(C)[C@H]3CC[C@]12C` (stereo not given in full), with “inactive”; and `COc1ccc(C[C@H]2C3CC[C@H]4[C@@H]5CC[C@H]([C@H](C)CCCC(C)C)[C@@]5(C)CC[C@@H]4[C@@]3(C)CC[C@H]2O)cc1` (stereo not given in full), with “inactive”.
In the case of `CC/C=C/C[C@H]1C2CC[C@H]3[C@@H]4CC[C@H]([C@H](C)CCCC(C)C)[C@@]4(C)CC[C@@H]3[C@@]2(C)CC[C@H]1O` (stereo not given in full), the EC30 entry in assay [1] was “inactive”.
For `C/C=C\C[C@H]1C2CC[C@H]3[C@@H]4CC[C@H]([C@H](C)CCCC(C)C)[C@@]4(C)CC[C@@H]3[C@@]2(C)CC[C@H]1O` (stereo not given in full), in the assay on CHO, the outcome was inactive. Besides, in assay [2], the EC30 came out at 26 µM. The MA in assay [3] was determined as 72%.
As for `CC(C)CCC[C@@H](C)[C@H]1CC[C@H]2[C@@H]3CCC4[C@H](C/C=C/c5ccccc5)[C@H](O)CC[C@]4(C)[C@H]3CC[C@]12C` (stereo not given in full), the EC30 entry in assay [1] was “inactive”.
Turning to `CC(C)CCC[C@@H](C)[C@H]1CC[C@H]2[C@@H]3CCC4[C@H](Cc5ccc(C#N)cc5)[C@H](O)CC[C@]4(C)[C@H]3CC[C@]12C` (stereo not given in full), in the assay on CHO, the outcome was inactive. In assay [2], the EC30 stood at 9.9 µM. Besides, the MA in assay [3] amounted to 55%.
`C=CC[C@@H]1C[C@@]2(C)C(CC[C@H]3[C@@H]4CC[C@H]([C@H](C)CCCC(C)C)[C@@]4(C)CC[C@@H]32)[C@H](CC=C)[C@@H]1O` (stereo not given in full): the EC30 result in assay [1] is “inactive”.
Turning to `C/C=C(\C)C[C@H]1C2CC[C@H]3[C@@H]4CC[C@H]([C@H](C)CCCC(C)C)[C@@]4(C)CC[C@@H]3[C@@]2(C)CC[C@H]1O` (stereo not given in full), the result with CHO was inactive. Also, the EC30 in assay [2] was determined as 18 µM. The MA in assay [3] is 72%.
On to `Cc1cccc(C[C@H]2C3CC[C@H]4[C@@H]5CC[C@H]([C@H](C)CCCC(C)C)[C@@]5(C)CC[C@@H]4[C@@]3(C)CC[C@H]2O)c1` (stereo not given in full), for which the EC30 result in assay [1] was “inactive”.
Same read-out and setting: for `C=CC[C@H]1C[C@H]2[C@@H]3CC[C@H]([C@H](C)CCCC(C)C)[C@@]3(C)CC[C@@H]2[C@@]2(C)CC[C@@H](O)CC12` (stereo not given in full) the value was “inactive”; for `C=C(Cl)C[C@H]1C2CC[C@H]3[C@@H]4CC[C@H]([C@H](C)CCCC(C)C)[C@@]4(C)CC[C@@H]3[C@@]2(C)CC[C@@H]1O` (stereo not given in full), “inactive”.
As for `CC(C)CCC[C@@H](C)[C@H]1CC[C@H]2[C@@H]3CCC4[C@H](Cc5ccc(C(F)(F)F)cc5)[C@H](O)CC[C@]4(C)[C@H]3CC[C@]12C` (stereo not given in full), in the assay on CHO, the result was inactive. Moreover, the EC30 in assay [2] amounted to 12 µM. Also, in assay [3], the MA is 58%.
Regarding `CC(C)CCC[C@@H](C)[C@H]1CC[C@H]2[C@@H]3CCC4[C@H](Cc5cccc(I)c5)[C@H](O)CC[C@]4(C)[C@H]3CC[C@]12C` (stereo not given in full), the MA result in assay [1] was “inactive”.
Take `CC(C)CCC[C@@H](C)[C@H]1CC[C@H]2[C@@H]3CCC4[C@H](Cc5ccc(Cl)cc5)[C@H](O)CC[C@]4(C)[C@H]3CC[C@]12C` (stereo not given in full): the result in the assay with CHO was inactive. The EC30 in assay [2] was 42 µM. The MA in assay [3] was 63%.
On to `C=C[C@H]1C2CC[C@H]3[C@@H]4CC[C@H]([C@H](C)CCCC(C)C)[C@@]4(C)CC[C@@H]3[C@@]2(C)CC[C@H]1O` (stereo not given in full), for which the EC30 result in assay [1] is “inactive”.
On the same count and under the same terms, for `CC(C)CCC[C@@H](C)[C@H]1CC[C@H]2[C@@H]3CCC4[C@H](Cc5cccc(F)c5F)[C@H](O)CC[C@]4(C)[C@H]3CC[C@]12C` (stereo not given in full) the value was “inactive”.
As for `C=C(C)C[C@H]1C2CC[C@H]3[C@@H]4CC[C@H]([C@H](C)CCCC(C)C)[C@@]4(C)CC[C@@H]3[C@@]2(C)CC[C@H]1O` (stereo not given in full), the result with CHO was inactive. Moreover, the EC30 in assay [2] came out at 2.8 µM. The MA in assay [3] turned out to be 124%.
Consider `CC(C)CCC[C@@H](C)[C@H]1CC[C@H]2[C@@H]3CCC4[C@H](Cc5ccc(CO)cc5)[C@H](O)CC[C@]4(C)[C@H]3CC[C@]12C` (stereo not given in full), for which the EC30 result in assay [1] was “inactive”.
The same measure, in the same setting: then `CC(C)CCC[C@@H](C)[C@H]1CC[C@H]2[C@@H]3CCC4[C@H](C/C=C/CO)[C@H](O)CC[C@]4(C)[C@H]3CC[C@]12C` (stereo not given in full), with “inactive”.
Consider `CCCC[C@H]1C2CC[C@H]3[C@@H]4CC[C@H]([C@H](C)CCCC(C)C)[C@@]4(C)CC[C@@H]3[C@@]2(C)CC[C@H]1O` (stereo not given in full), for which the result with CHO was inactive. Also, the EC30 in assay [2] was determined as 20 µM. Besides, in assay [3], the MA stood at 88%.
As to `C=CC[C@H]1[C@H](O)CC[C@@]2(C)[C@@H]1CC[C@@H]1[C@@H]2CC[C@]2(C)[C@@H]([C@H](C)CCCC(C)C)CC[C@@H]12`, the EC30 entry in assay [1] is “inactive”.
Consider `CC(C)CCC[C@@H](C)[C@H]1CC[C@H]2[C@@H]3CCC4[C@H](Cc5ccc(OCc6ccccc6)cc5)[C@H](O)CC[C@]4(C)[C@H]3CC[C@]12C` (stereo not given in full), for which, in assay [1], the EC30 result is “inactive”.
On the same count and under the same terms, for `CC(C)CCC[C@@H](C)[C@H]1CC[C@H]2[C@@H]3CCC4[C@H](Cc5ccc(F)cc5F)[C@H](O)CC[C@]4(C)[C@H]3CC[C@]12C` (stereo not given in full) the value was “inactive”; for `CC(C)CCC[C@@H](C)[C@H]1CC[C@H]2[C@@H]3CCC4[C@H](Cc5ccccc5F)[C@H](O)CC[C@]4(C)[C@H]3CC[C@]12C` (stereo not given in full), “inactive”.
Consider `COC(=O)c1ccc(C[C@H]2C3CC[C@H]4[C@@H]5CC[C@H]([C@H](C)CCCC(C)C)[C@@]5(C)CC[C@@H]4[C@@]3(C)CC[C@H]2O)cc1` (stereo not given in full), for which the result in the assay on CHO was inactive. In assay [2], the EC30 was found to be 14 µM. The MA in assay [3] is 48%.
Consider `CC(C)CCC[C@@H](C)[C@H]1CC[C@H]2[C@@H]3CC[C@H]4CC(=O)CC[C@]4(C)[C@H]3CC[C@]12C`, for which the EC30 entry in assay [1] was “inactive”.
On the same count and under the same terms, then `C=CC[C@@H]1C[C@H]2[C@@H]3CC[C@H]([C@H](C)CCCC(C)C)[C@@]3(C)CC[C@@H]2[C@@]2(C)CC[C@@H](O)CC12` (stereo not given in full), with “inactive”; and `CC(C)CCC[C@@H](C)[C@H]1CC[C@H]2[C@@H]3CCC4[C@H](Cc5ccc(C(=O)O)cc5)[C@H](O)CC[C@]4(C)[C@H]3CC[C@]12C` (stereo not given in full), with “inactive”.
Turning to `C=CC[C@H]1C2CC[C@H]3[C@@H]4CC[C@H]([C@H](C)CCCC(C)(C)O)[C@@]4(C)CC[C@@H]3[C@@]2(C)CC[C@H]1O` (stereo not given in full), in assay [2], the EC30 amounted to 9.4 µM. Also, in assay [3], the MA turned out to be 111%.
